Test results: ChEMBL document CHEMBL4229550, “An antimycobacterial pleuromutilin analogue effective against dormant bacilli” (Bioorg Med Chem, 2018)
Converted amounts (≈) assume the structure as drawn. The source made the active and inactive calls. No cut-off for these calls is given here.

Experiments:
Escherichia coli [1] = experiment: Antibacterial activity against Escherichia coli ATCC 10798 incubated for 24 hrs under aerobic condition by MABA; type: functional; conditions: ATCC 10798, 24 h, read-out: MIC100
How it was run: (§1)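 Mid-log cultures at OD 0.5 were exposed to serial dilutions under aerobic conditions at 37 °C for 24 h. Resazurin was then added from a 0.08% stock for 1 h. MIC100 was the lowest concentration where the dye stayed blue (pink means growth). Absorbance was also read at 570 and 600 nm.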

[2] = system: Mycobacterium tuberculosis; experiment: Bactericidal activity against replicating Mycobacterium tuberculosis H37Rv incubated for 15 days under aerobic condition by MABA; type: functional; conditions: 360 h
How it was run: (§2)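 Mtb H37Rv grown in 7H9/OADC at 37 °C with shaking to OD600 0.5. The 0.5-OD culture is exposed aerobically to serial dilutions for 15 days at 37 °C. Resazurin (0.02% stock) is then added for 4 h at 37 °C with shaking.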

Staphylococcus aureus [3] = experiment: Antibacterial activity against Staphylococcus aureus ATCC 25923 incubated for 24 hrs under aerobic condition by MABA; type: functional; conditions: ATCC 25923, 24 h, read-out: MIC100; how it was run: as §1
Staphylococcus aureus [4] = experiment: Bactericidal activity against Staphylococcus aureus incubated for 24 hrs under aerobic condition by MABA; type: functional
[5] = system: Mycolicibacterium smegmatis; experiment: Antibacterial activity against Mycobacterium smegmatis ATCC 607 incubated for 48 hrs under aerobic condition by MABA; type: functional; conditions: ATCC 607, 48 h, read-out: MIC100
How it was run: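 Mid-log culture at OD 0.5 was incubated with serial dilutions aerobically at 37 °C for 48 h. Resazurin was then added from a 0.08% stock for 1 h. MIC100 was the lowest concentration that stayed blue; absorbance was also read at 570/600 nm.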

Streptococcus salivarius [6] = experiment: Bactericidal activity against Streptococcus salivarius ATCC 6301 incubated for 24 hrs under aerobic condition by MABA; type: functional; conditions: ATCC 6301, 24 h
Staphylococcus aureus [7] = experiment: Bactericidal activity against Staphylococcus aureus BAA 1683 incubated for 24 hrs under aerobic condition by MABA; type: functional; conditions: BAA 1683, 24 h
Enterococcus faecalis [8] = experiment: Bactericidal activity against Enterococcus faecalis ATCC 349 incubated for 24 hrs under aerobic condition by MABA; type: functional; conditions: ATCC 349, 24 h
Staphylococcus aureus [9] = experiment: Bactericidal activity against Staphylococcus aureus BAA 44 incubated for 24 hrs under aerobic condition by MABA; type: functional; conditions: BAA 44, 24 h
[10] = system: Mycobacterium tuberculosis; experiment: Bactericidal activity against non-replicating Mycobacterium tuberculosis CDC1551 expressing tdTomato infected in mouse J774A.1 cells at 2 times MIC after 48 hrs by UV-Visible spectroscopic method; type: functional, organism-based
How it was run: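 J774A.1 macrophages are seeded at […] cells/well in DMEM and incubated overnight at 37 °C. They are infected with saline-washed Mtb CDC1551-tdTomato (10^6 bacteria, MOI ≈10), and extracellular bacteria are washed off with PBS. Treatment is at 2×MIC, with fluorescence emission read at 581 nm at 24, 48, 72 and 96 h. Survivors are confirmed by serial dilution and plating on 7H11.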

Staphylococcus aureus [11] = experiment: Bactericidal activity against Staphylococcus aureus BAA 2094 incubated for 24 hrs under aerobic condition by MABA; type: functional; conditions: BAA 2094, 24 h
[12] = system: Mycolicibacterium smegmatis; experiment: Bactericidal activity against Mycobacterium smegmatis ATCC 607 incubated for 48 hrs under aerobic condition by MABA; type: functional; conditions: ATCC 607, 48 h
Streptococcus pneumoniae [13] = experiment: Bactericidal activity against Streptococcus pneumoniae ATCC 6301 incubated for 24 hrs under aerobic condition by MABA; type: functional; conditions: ATCC 6301, 24 h
Acinetobacter baumannii [14] = experiment: Bactericidal activity against Acinetobacter baumannii ATCC 19606 incubated for 24 hrs under aerobic condition by MABA; type: functional; conditions: ATCC 19606 = CIP 70.34 = JCM 6841, 24 h
Staphylococcus aureus [15] = experiment: Antibacterial activity against Staphylococcus aureus BAA 44 incubated for 24 hrs under aerobic condition by MABA; type: functional; conditions: BAA 44, 24 h, read-out: MIC100; how it was run: as §1
Staphylococcus aureus [16] = experiment: Antibacterial activity against Staphylococcus aureus BAA 1683 incubated for 24 hrs under aerobic condition by MABA; type: functional; conditions: BAA 1683, 24 h, read-out: MIC100; how it was run: as §1
Enterococcus faecalis [17] = experiment: Antibacterial activity against Enterococcus faecalis ATCC 19433 incubated for 24 hrs under aerobic condition by MABA; type: functional; conditions: ATCC 19433, 24 h, read-out: MIC100; how it was run: as §1
Streptococcus pneumoniae [18] = experiment: Antibacterial activity against Streptococcus pneumoniae ATCC 6301 incubated for 24 hrs under aerobic condition by MABA; type: functional; conditions: ATCC 6301, 24 h, read-out: MIC100; how it was run: as §1
Clostridioides difficile = experiment: Bactericidal activity against Clostridium difficile ATCC 700057 incubated for 24 hrs […] by MABA; type: functional; conditions: ATCC 700057, 24 h
Klebsiella pneumoniae [19] = experiment: Antibacterial activity against Klebsiella pneumoniae ATCC 12019 incubated for 24 hrs under aerobic condition by MABA; type: functional; conditions: ATCC 12019, 24 h, read-out: MIC100; how it was run: as §1
Bacillus subtilis [20] = experiment: Antibacterial activity against Bacillus subtilis ATCC 6051 incubated for 24 hrs under aerobic condition by MABA; type: functional; conditions: ATCC 6051, 24 h, read-out: MIC100; how it was run: as §1
Bacillus subtilis [21] = experiment: Bactericidal activity against Bacillus subtilis ATCC 6051 incubated for 24 hrs under aerobic condition by MABA; type: functional; conditions: ATCC 6051, 24 h
Staphylococcus aureus [22] = experiment: Bactericidal activity against Staphylococcus aureus ATCC 25923 incubated for 24 hrs under aerobic condition by MABA; type: functional; conditions: ATCC 25923, 24 h
Klebsiella pneumoniae [23] = experiment: Bactericidal activity against Klebsiella pneumoniae ATCC 12019 incubated for 24 hrs under aerobic condition by MABA; type: functional; conditions: ATCC 12019, 24 h
Vero = experiment: Cytotoxicity against African green monkey Vero cells assessed as reduction in cell viability after 72 hrs by MTT assay; type: cell-based; conditions: Chlorocebus sabaeus
How it was run: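 Vero cells were grown in complete EMEM with 10% FBS and exposed for 72 h to 0.78–200 µg/mL. The medium was then swapped for phenol-red-free EMEM and MTT was added. Formazan absorbance was read at 570 nm to give IC50.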

Enterococcus faecalis [24] = experiment: Antibacterial activity against Enterococcus faecalis ATCC 349 incubated for 24 hrs under aerobic condition by MABA; type: functional; conditions: ATCC 349, 24 h, read-out: MIC100; how it was run: as §1
Escherichia coli [25] = experiment: Bactericidal activity against Escherichia coli ATCC 10798 incubated for 24 hrs under aerobic condition by MABA; type: functional; conditions: ATCC 10798, 24 h
Acinetobacter baumannii [26] = experiment: Antibacterial activity against Acinetobacter baumannii ATCC 19606 incubated for 24 hrs under aerobic condition by MABA; type: functional; conditions: ATCC 19606 = CIP 70.34 = JCM 6841, 24 h, read-out: MIC100; how it was run: as §1
Enterococcus faecalis [27] = experiment: Bactericidal activity against Enterococcus faecalis ATCC 19433 incubated for 24 hrs under aerobic condition by MABA; type: functional; conditions: ATCC 19433, 24 h
Streptococcus salivarius [28] = experiment: Antibacterial activity against Streptococcus salivarius […] incubated for 24 hrs under aerobic condition by MABA; type: functional; conditions: read-out: MIC100
How it was run: (§3)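 Resazurin was then added from a 0.08% stock for 1 h. MIC100 was the lowest concentration where the dye stayed blue (pink means growth). Absorbance was also read at 570 and 600 nm.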

Escherichia coli [29] = experiment: Inhibition of protein translation/transcription in Escherichia coli S30 cell extract at 0.1 ug/ml using circular DNA with pBESTluc after 60 mins by luciferase reporter gene assay; type: functional
How it was run: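 Coupled transcription/translation used E. coli S30 extract, amino acid mix and premix, with the pBESTluc template carrying firefly luciferase under the tac promoter. Compounds were added in DMSO and reactions were started with DNA. Incubation was 60 min at 37 °C, stopped on ice, and luciferase was read after adding assay substrate.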

Staphylococcus aureus [30] = experiment: Antibacterial activity against Staphylococcus aureus BAA 2094 incubated for 24 hrs under aerobic condition by MABA; type: functional; conditions: BAA 2094, 24 h, read-out: MIC100; how it was run: as §3
[31] = system: Mycobacterium tuberculosis; experiment: Antibacterial activity against replicating Mycobacterium tuberculosis H37Rv incubated for 15 days under aerobic condition by MABA; type: functional; conditions: 360 h, read-out: MIC100; how it was run: as §2
Escherichia coli [32] = experiment: Inhibition of protein translation/transcription in Escherichia coli S30 cell extract using circular DNA with pBESTluc after 60 mins by luciferase reporter gene assay; type: functional; conditions: 1 h
How it was run: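 E. coli S30 circular-DNA coupled transcription/translation kit with the pBESTluc template (firefly luciferase under the tac promoter). S30 extract, amino acids and premix are combined with compound in DMSO, and the reaction is started with DNA. Incubation is 60 min at 37 °C, stopped on ice, then luciferase luminescence is read.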

Staphylococcus aureus [33] = experiment: Antibacterial activity against Staphylococcus aureus incubated for 24 hrs under aerobic condition by MABA; type: functional; conditions: read-out: MIC100; how it was run: as §3
[34] = Selectivity index, ratio of IC50 for African green monkey Vero cells to MIC100 for replicating Mycobacterium tuberculosis H37Rv by MABA; type: toxicity; conditions: read-out: Selectivity Index
How it was run: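 Vero cells are cultured in EMEM with 10% FBS and exposed for 72 h to 0.78–200 µg/mL. Medium is switched to phenol-red-free EMEM, MTT is added, and formazan is read at 570 nm to give IC50. The selectivity index is Vero IC50 divided by the MABA MIC.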

| Compound | MIC (Escherichia coli [1]) | MBC [2] | MIC (Staphylococcus aureus [3]) | MBC (Staphylococcus aureus [4]) | MIC [5] | MBC (Streptococcus salivarius [6]) | MBC (Staphylococcus aureus [7]) | MBC (Enterococcus faecalis [8]) | MBC (Staphylococcus aureus [9]) | MBC (Staphylococcus aureus [11]) | MBC [12] | MBC (Streptococcus pneumoniae [13]) | MBC (Acinetobacter baumannii [14]) | MIC (Staphylococcus aureus [15]) | MIC (Staphylococcus aureus [16]) | MIC (Enterococcus faecalis [17]) | MIC (Streptococcus pneumoniae [18]) | MBC (Clostridioides difficile) | MIC (Klebsiella pneumoniae [19]) | MIC (Bacillus subtilis [20]) | also measured |
| --- | --- | --- | --- | --- | --- | --- | --- | --- | --- | --- | --- | --- | --- | --- | --- | --- | --- | --- | --- | --- | --- |
| CO[C@H]1/C=C/O[C@@]2(C)Oc3c(C)c(O)c4c(O)c(c(/C=N/N5CCN(C)CC5)c(O)c4c3C2=O)NC(=O)/C(C)=C\C=C\[C@H](C)[C@H](O)[C@@H](C)[C@@H](O)[C@@H](C)[C@H](OC(C)=O)[C@@H]1C [RIFAMPIN] | 3.13 µg/mL (≈ 3.8 µM) | 0.01 µg/mL (≈ 0.0122 µM) | > 25 µg/mL | 0.4 µg/mL (≈ 0.486 µM) | > 25 µg/mL | > 25 µg/mL | 0.2 µg/mL (≈ 0.243 µM) | > 25 µg/mL | 25 µg/mL (≈ 30.4 µM) | 0.2 µg/mL (≈ 0.243 µM) | > 25 µg/mL | > 25 µg/mL | 3.13 µg/mL (≈ 3.8 µM) | 6.25 µg/mL (≈ 7.59 µM) | 0.15 µg/mL (≈ 0.182 µM) | 0.78 µg/mL (≈ 0.948 µM) | 25 µg/mL (≈ 30.4 µM) | 0.78 µg/mL (≈ 0.948 µM) | 1.56 µg/mL (≈ 1.9 µM) | 0.3 µg/mL (≈ 0.365 µM) | Activity [10]: Active; MBC (Bacillus subtilis [21]): 0.4 µg/mL (≈ 0.486 µM); MBC (Staphylococcus aureus [22]): > 25 µg/mL; MBC (Klebsiella pneumoniae [23]): 3.13 µg/mL (≈ 3.8 µM); IC50 (Vero): > 200 µg/mL; MIC (Enterococcus faecalis [24]): > 25 µg/mL; MBC (Escherichia coli [25]): 25 µg/mL (≈ 30.4 µM); MIC (Acinetobacter baumannii [26]): 2.35 µg/mL (≈ 2.86 µM); MBC (Enterococcus faecalis [27]): 1.56 µg/mL (≈ 1.9 µM) |
| CC(=O)NC[C@H]1CN(c2ccc(N3CCOCC3)c(F)c2)C(=O)O1 [LINEZOLID] | 25 µg/mL (≈ 74.1 µM) | 1.61 µg/mL (≈ 4.77 µM) | > 25 µg/mL | 1.56 µg/mL (≈ 4.62 µM) | 0.2 µg/mL (≈ 0.593 µM) | > 25 µg/mL | 25 µg/mL (≈ 74.1 µM) | > 25 µg/mL | > 25 µg/mL | > 25 µg/mL | 0.8 µg/mL (≈ 2.37 µM) | > 25 µg/mL | > 25 µg/mL | > 25 µg/mL | 12.5 µg/mL (≈ 37.1 µM) | 12.5 µg/mL (≈ 37.1 µM) | 25 µg/mL (≈ 74.1 µM) | 3.13 µg/mL (≈ 9.28 µM) | 25 µg/mL (≈ 74.1 µM) | 3.13 µg/mL (≈ 9.28 µM) | MIC (Streptococcus salivarius [28]): 3.13 µg/mL (≈ 9.28 µM); inhibition (Escherichia coli [29]): Active; MIC (Staphylococcus aureus [30]): > 25 µg/mL; MIC [31]: 0.6 µg/mL (≈ 1.78 µM); MBC (Bacillus subtilis [21]): 6.25 µg/mL (≈ 18.5 µM); MBC (Staphylococcus aureus [22]): > 25 µg/mL; MBC (Klebsiella pneumoniae [23]): > 25 µg/mL; IC50 (Vero): > 200 µg/mL; MIC (Enterococcus faecalis [24]): > 25 µg/mL; IC50 (Escherichia coli [32]): 0.05 µg/mL (≈ 0.148 µM); MBC (Escherichia coli [25]): > 25 µg/mL; MIC (Acinetobacter baumannii [26]): > 25 µg/mL; MIC (Staphylococcus aureus [33]): 0.78 µg/mL (≈ 2.31 µM); selectivity ratio [34]: > 333; MBC (Enterococcus faecalis [27]): 25 µg/mL (≈ 74.1 µM) |
